From ChEMBL document CHEMBL5724801, “EUbOPEN Chemogenomics Library - Multiplex” (2024)
Values joined by “and” are separate entries in the source; they are usually repeats but may differ in a detail not shown here. Equal entries are not always repeated.

Test system: Fibroblast
Assay: Multiplex assay against human fibroblast
Type: toxicity, cell-based
In short: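 Per cents of healthy-nucleus cells form the tubulin, mitochondrial-mass and membrane-permeability phenotype values. Live cells were stained at seeding with Hoechst33342, BioTracker Green Microtubule Cytoskeleton Dye, MitoTracker Red and Annexin V Alexa Fluor 680. After compound addition they were imaged on a CQ1 microscope at 37°C and 5% CO2, and CellPathfinder machine-learning gating split them into Hoechst high-intensity objects or normal cells, normal cells into healthy, pyknosed or fragmented nuclei, and pyknosed cells into mitotic or apoptotic.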

[1] = 12 h, 1 µM, compound concentration 1 uM
[2] = 12 h, 10 µM, compound concentration 10 uM
[3] = 24 h, 1 µM, compound concentration 1 uM
[4] = 24 h, 10 µM, compound concentration 10 uM
[5] = 48 h, 1 µM, compound concentration 1 uM
[6] = 48 h, 10 µM, compound concentration 10 uM

CCCCCCNC(=O)Nc1ccc(S(=O)(=O)Nc2ccc(CCNC[C@H](O)COc3ccc(O)cc3)cc2)cc1 [L-755507]
Population Apoptotic (%) [1]: 40% and 46%
Population Fragmented Nuclei (%) [1]: 27% and 21%
Population Healthy Nuclei (%) [1]: 59%
Population Hoechst High Intensity Objects (%) [1]: 1% and 3%
Population Membrane Permeable-Phenotype (%) [1]: 3%
Population Mitochondria Different-Phenotype (%) [1]: 6% and 3%
Population Mitotic Cells (%) [1]: 60% and 53%
Population Normal (%) [1]: 98% and 96%
Population Pyknosed Nuclei (%) [1]: 12% and 19%
Population Tubulin-Different-Phenotype (%) [1]: 34% and 36%
Total Cell Count [1]: 198 and 160
Population Apoptotic (%) [2]: 45% and 42%
Population Fragmented Nuclei (%) [2]: 17% and 34%
Population Healthy Nuclei (%) [2]: 72% and 48%
Population Hoechst High Intensity Objects (%) [2]: 5%
Population Membrane Permeable-Phenotype (%) [2]: 0% and 1%
Population Mitochondria Different-Phenotype (%) [2]: 10% and 19%
Population Mitotic Cells (%) [2]: 54% and 57%
Population Normal (%) [2]: 94%
Population Pyknosed Nuclei (%) [2]: 10% and 17%
Population Tubulin-Different-Phenotype (%) [2]: 47% and 64%
Total Cell Count [2]: 218 and 172
Population Apoptotic (%) [3]: 31% and 39%
Population Fragmented Nuclei (%) [3]: 26%
Population Healthy Nuclei (%) [3]: 63% and 59%
Population Hoechst High Intensity Objects (%) [3]: 1% and 2%
Population Membrane Permeable-Phenotype (%) [3]: 0% and 3%
Population Mitochondria Different-Phenotype (%) [3]: 3% and 12%
Population Mitotic Cells (%) [3]: 68% and 60%
Population Normal (%) [3]: 98% and 97%
Population Pyknosed Nuclei (%) [3]: 9% and 13%
Population Tubulin-Different-Phenotype (%) [3]: 27% and 44%
Total Cell Count [3]: 196 and 176
Population Apoptotic (%) [4]: 72% and 50%
Population Fragmented Nuclei (%) [4]: 21% and 38%
Population Healthy Nuclei (%) [4]: 70% and 51%
Population Hoechst High Intensity Objects (%) [4]: 8% and 4%
Population Membrane Permeable-Phenotype (%) [4]: 0% and 3%
Population Mitochondria Different-Phenotype (%) [4]: 8% and 19%
Population Mitotic Cells (%) [4]: 27% and 50%
Population Normal (%) [4]: 91% and 95%
Population Pyknosed Nuclei (%) [4]: 8% and 9%
Population Tubulin-Different-Phenotype (%) [4]: 38% and 65%
Total Cell Count [4]: 232 and 168
Population Apoptotic (%) [5]: 62% and 53%
Population Fragmented Nuclei (%) [5]: 28% and 33%
Population Healthy Nuclei (%) [5]: 63% and 58%
Population Hoechst High Intensity Objects (%) [5]: 3% and 4%
Population Membrane Permeable-Phenotype (%) [5]: 0% and 1%
Population Mitochondria Different-Phenotype (%) [5]: 4% and 6%
Population Mitotic Cells (%) [5]: 37% and 46%
Population Normal (%) [5]: 96% and 95%
Population Pyknosed Nuclei (%) [5]: 8%
Population Tubulin-Different-Phenotype (%) [5]: 31% and 33%
Total Cell Count [5]: 201 and 170
Population Apoptotic (%) [6]: 79% and 71%
Population Fragmented Nuclei (%) [6]: 19% and 42%
Population Healthy Nuclei (%) [6]: 69% and 53%
Population Hoechst High Intensity Objects (%) [6]: 6% and 3%
Population Membrane Permeable-Phenotype (%) [6]: 1% and 5%
Population Mitochondria Different-Phenotype (%) [6]: 8% and 11%
Population Mitotic Cells (%) [6]: 20% and 28%
Population Normal (%) [6]: 93% and 96%
Population Pyknosed Nuclei (%) [6]: 10% and 3%
Population Tubulin-Different-Phenotype (%) [6]: 49% and 55%
Total Cell Count [6]: 240 and 184
